Test [1] relates to MDA-MB-231. The experiment in a line: Induction of apoptosis in retinoid-resistant MDA-MB-231 cells at 2 uM after 96 hrs. The class given is functional, Homo sapiens.
Test [2] relates to KG-1. The experiment in a line: Inhibition of cell proliferation in retinoid-resistant KG1 cells at 1 uM after 48 hrs relative to control. It counts as functional. The following applies: Homo sapiens, KG-1, 48 h. An outline of the steps:
(§1)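 KG-1 cells grown in RPMI-1640 with 5% heat-inactivated FBS and gentamycin, seeded in 3 mL medium plus 5% FBS, incubated overnight. Compound then added in Me2SO (0.1% final), cells incubated for the stated time, harvested and counted by hemocytometer.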

The subject of test [3] is MDA-MB-231. The experiment in a line: Growth inhibition of retinoid-resistant MDA-MB-231 cells after 72 hrs. It counts as functional, cell-based. The following applies: Homo sapiens, MDA-MB-231, 72 h. An outline of the steps: (§2)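 Cells seeded at 2 × 10^3 per well for H292 and DU-145 (RPMI-1640, 10% FBS) or 4 × 10^3 for MDA-MB-231 (DMEM, 10% FBS), 37 °C, 6% CO2. After 24 h attachment, treated 72 h with compound in Me2SO (0.1% final); media and compound renewed at 48 h. Viable cells by MTS reduction; triplicates per concentration.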

The test system of test [4] is KG-1. The experiment in a line: Growth inhibition of retinoid-resistant KG1 cells at 5 uM after 48 hrs. Conditions: Homo sapiens, KG-1, 48 h. The class given is functional. An outline of the steps:
as §1

Test [5] concerns KG-1. The experiment in a line: Inhibition of cell proliferation in retinoid-resistant KG1 cells after 48 hrs. The class given is functional, cell-based. Conditions: Homo sapiens, KG-1, 48 h. An outline of the steps:
as §1

Test [6] deals with Receptor-type tyrosine-protein phosphatase C, CD45 (Homo sapiens) (UniProt P08575). The experiment in a line: Inhibition of CD45 PTP at 10 uM relative to control by fluorescence spectrometry.
Test [7] addresses T1, Nuclear receptor subfamily 0 group B member 2 (Homo sapiens) (UniProt Q15466).
T1 sequence (whole entry): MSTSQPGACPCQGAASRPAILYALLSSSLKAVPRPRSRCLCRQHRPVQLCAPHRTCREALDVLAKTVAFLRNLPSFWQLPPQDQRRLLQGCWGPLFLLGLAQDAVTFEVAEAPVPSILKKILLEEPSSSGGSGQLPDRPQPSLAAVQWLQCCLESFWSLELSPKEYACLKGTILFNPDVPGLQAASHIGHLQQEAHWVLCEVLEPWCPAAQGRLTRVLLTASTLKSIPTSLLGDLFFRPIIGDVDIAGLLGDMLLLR
The experiment in a line: Displacement of [5,5'-3H2]AHPN from recombinant human GST-SHP partner nuclear orphan receptor at 50 uM. An outline of the steps: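 GST–human SHP fusion (150–500 ng) on glutathione-Sepharose beads preincubated on ice 45 min with unlabeled compound (50 µM final) in 0.4 mL binding buffer. [5,5′-3H2]AHPN (5 nM final) then added for 2 h at 4 °C. Beads washed, counted by scintillation directly or after elution with 50 mM NaHCO3/1% SDS.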

The nature of test [8]: Growth inhibition of primary HMVE cells at 1 uM after 72 hrs. The class given is functional. Conditions: Homo sapiens. An outline of the steps:
(§3)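 Primary HMVE cells, 1 × 10^4 per well in EGM-MV medium, incubated 1 h at 37 °C. Compound in Me2SO added, or Me2SO alone (0.5% final). After 72 h at 37 °C, cells detached with trypsin/EDTA and counted by hemocytometer; three replicates.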

Test [9] relates to KG-1. The experiment in a line: Induction of apoptosis in retinoid-resistant KG1 cells at 5 uM after 48 hrs. The class given is functional, Homo sapiens. An outline of the steps:
(§4)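 Apoptotic cells scored by acridine orange staining. KG-1, HL-60R or MDA-MB-231 cells seeded in medium with 5% FBS, incubated overnight, then exposed to compound in Me2SO (0.1% final) for the stated time.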

For test [10], the system named is DU-145. The experiment in a line: Growth inhibition of retinoid-resistant DU145 cells after 72 hrs. It counts as functional, cell-based. Conditions: Homo sapiens, DU-145, 72 h. An outline of the steps:
as §2

Test [11] deals with KG-1. The experiment in a line: Induction of apoptosis in retinoid-resistant KG1 cells at 1 uM after 48 hrs. It counts as functional, Homo sapiens. An outline of the steps:
as §4

Test [12] concerns DU-145. The experiment in a line: Growth inhibition of retinoid-resistant DU145 cells at 1 uM relative to control. Conditions: Homo sapiens. The class given is functional. An outline of the steps: as §2
In test [13] the test system is MDA-MB-231. The experiment in a line: Growth inhibition of retinoid-resistant MDA-MB-231 cells at 1 uM relative to control. The following applies: Homo sapiens. The class given is functional. An outline of the steps:
as §2

Test [14] in a line: Growth inhibition of retinoid-resistant H292 cells at 1 uM relative to control. The following applies: Homo sapiens, NCI-H292. The class given is functional. An outline of the steps: as §2
The nature of test [15]: Growth inhibition of retinoid-resistant H292 cells after 72 hrs. The class given is functional, cell-based. Conditions: Homo sapiens, NCI-H292, 72 h. An outline of the steps: as §2
Test [16] addresses T2, Tyrosine-protein phosphatase non-receptor type 11 (Homo sapiens, UniProt Q06124).
T2 sequence (Q06124 whole entry): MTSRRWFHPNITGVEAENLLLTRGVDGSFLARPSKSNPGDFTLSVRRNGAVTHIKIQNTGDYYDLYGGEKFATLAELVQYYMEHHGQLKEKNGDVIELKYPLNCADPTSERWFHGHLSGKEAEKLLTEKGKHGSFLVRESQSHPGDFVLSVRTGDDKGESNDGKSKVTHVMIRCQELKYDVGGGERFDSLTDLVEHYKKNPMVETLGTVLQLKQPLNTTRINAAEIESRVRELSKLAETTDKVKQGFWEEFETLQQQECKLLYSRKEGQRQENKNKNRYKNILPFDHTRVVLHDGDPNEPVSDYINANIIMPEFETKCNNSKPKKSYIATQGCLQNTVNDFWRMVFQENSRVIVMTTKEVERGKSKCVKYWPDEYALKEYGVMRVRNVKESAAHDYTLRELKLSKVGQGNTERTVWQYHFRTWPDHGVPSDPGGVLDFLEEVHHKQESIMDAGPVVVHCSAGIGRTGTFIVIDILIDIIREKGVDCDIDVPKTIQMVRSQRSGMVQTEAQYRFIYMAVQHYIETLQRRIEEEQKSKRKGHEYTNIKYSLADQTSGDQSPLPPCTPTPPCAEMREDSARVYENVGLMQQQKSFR
The experiment in a line: Inhibition of SHP2 PTP by fluorescence spectroscopy.

The test system of test [17] is MDA-MB-231. The experiment in a line: Induction of apoptosis in retinoid-resistant MDA-MB-231 cells at 1 uM after 96 hrs. The class given is functional, Homo sapiens. An outline of the steps: as §4
Test [18] relates to Mus musculus. The experiment in a line: Inhibition of TPA-induced ornithine decarboxylase in mouse dorsal epidermis applied topically after 1 hr. It counts as functional.
Test [19] in a line: Induction of apoptosis in tran-RA-resistant HL60R cells at 1 uM after 24 hrs. It counts as functional, Homo sapiens.
Test [20] is described as follows: Antiproliferative activity against HMVE cells. The class given is functional, cell-based. Conditions: Homo sapiens.
The subject of test [21] is MDA-MB-231. The experiment in a line: Induction of apoptosis in MDA-MB-231 cells at 1 uM after 96 hrs. It counts as functional, Homo sapiens. An outline of the steps:
as §4

Test [22] can be described thus: Inhibition of HMVE cell proliferation at 0.5 uM relative to control. It counts as functional. Conditions: Homo sapiens.
The test system of test [23] is HMVE. The experiment in a line: Induction of apoptosis in HMVE cells assessed as increase in oligonucleosome levels after 20 hrs by ELISA. It counts as functional, cell-based. The following applies: Homo sapiens. An outline of the steps: (§5)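 HMVE cells (6 × 10^4 per well) seeded in EGM-MV, incubated 6 h at 37 °C. Then treated 20 h with compound (10–500 nM), 1.0 µM doxorubicin or Me2SO (0.5% final). Cytoplasmic histone-associated DNA fragments in lysate supernatant measured by Cell Death Detection ELISA; triplicates.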
Background: ELISA stands for enzyme-linked immunosorbent assay.

Test [24] deals with HMVE. The experiment in a line: Inhibition of HMVE cell migration through Matrigel after 5 hrs. The class given is functional, cell-based. Conditions: Homo sapiens. An outline of the steps: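 Transwell inserts (8 µm pores) with undersides coated with Matrigel (30 µg/mL), blocked with 1% BSA. HMVE cells from 80% confluent cultures, released enzyme-free, were placed in inserts with compound (0.05–500 nM) or Me2SO (0.01% final). After 5 h at 37 °C, cells on underside fixed, stained with Diff-Quick and counted in three high-power fields per well; mean ± SD of three replicates.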

Test [25] in a line: Growth inhibition of primary HMVE cells after 72 hrs. It counts as functional, cell-based. The following applies: Homo sapiens. An outline of the steps:
as §3

The subject of test [26] is HMVE. The experiment in a line: Inhibition of HMVE cell tubule formation in Matrigel after 18 hrs. The class given is functional, cell-based. The following applies: Homo sapiens. An outline of the steps:
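Trypsinized HMVE cells (5 × 10^4 per well in EGM-MV) plated on gelled Matrigel, held 1 h at 37 °C, then exposed 18 h at 37 °C to 0.25 or 1.0 µM compound or Me2SO (0.05% final). Total tube length measured from phase-contrast images, four random fields per well, three replicates.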

The nature of test [27]: Induction of apoptosis in HMVE cells at 0.5 uM after 20 hrs relative to adriamycin. It counts as functional, Homo sapiens. An outline of the steps: as §5

The structures appear in SMILES notation. Calls of active or inactive are those of the source. No cut-off for these calls is given here.

Chain of Receptor-type tyrosine-protein phosphatase C, CD45 (Homo sapiens) (P08575 whole entry, looked up): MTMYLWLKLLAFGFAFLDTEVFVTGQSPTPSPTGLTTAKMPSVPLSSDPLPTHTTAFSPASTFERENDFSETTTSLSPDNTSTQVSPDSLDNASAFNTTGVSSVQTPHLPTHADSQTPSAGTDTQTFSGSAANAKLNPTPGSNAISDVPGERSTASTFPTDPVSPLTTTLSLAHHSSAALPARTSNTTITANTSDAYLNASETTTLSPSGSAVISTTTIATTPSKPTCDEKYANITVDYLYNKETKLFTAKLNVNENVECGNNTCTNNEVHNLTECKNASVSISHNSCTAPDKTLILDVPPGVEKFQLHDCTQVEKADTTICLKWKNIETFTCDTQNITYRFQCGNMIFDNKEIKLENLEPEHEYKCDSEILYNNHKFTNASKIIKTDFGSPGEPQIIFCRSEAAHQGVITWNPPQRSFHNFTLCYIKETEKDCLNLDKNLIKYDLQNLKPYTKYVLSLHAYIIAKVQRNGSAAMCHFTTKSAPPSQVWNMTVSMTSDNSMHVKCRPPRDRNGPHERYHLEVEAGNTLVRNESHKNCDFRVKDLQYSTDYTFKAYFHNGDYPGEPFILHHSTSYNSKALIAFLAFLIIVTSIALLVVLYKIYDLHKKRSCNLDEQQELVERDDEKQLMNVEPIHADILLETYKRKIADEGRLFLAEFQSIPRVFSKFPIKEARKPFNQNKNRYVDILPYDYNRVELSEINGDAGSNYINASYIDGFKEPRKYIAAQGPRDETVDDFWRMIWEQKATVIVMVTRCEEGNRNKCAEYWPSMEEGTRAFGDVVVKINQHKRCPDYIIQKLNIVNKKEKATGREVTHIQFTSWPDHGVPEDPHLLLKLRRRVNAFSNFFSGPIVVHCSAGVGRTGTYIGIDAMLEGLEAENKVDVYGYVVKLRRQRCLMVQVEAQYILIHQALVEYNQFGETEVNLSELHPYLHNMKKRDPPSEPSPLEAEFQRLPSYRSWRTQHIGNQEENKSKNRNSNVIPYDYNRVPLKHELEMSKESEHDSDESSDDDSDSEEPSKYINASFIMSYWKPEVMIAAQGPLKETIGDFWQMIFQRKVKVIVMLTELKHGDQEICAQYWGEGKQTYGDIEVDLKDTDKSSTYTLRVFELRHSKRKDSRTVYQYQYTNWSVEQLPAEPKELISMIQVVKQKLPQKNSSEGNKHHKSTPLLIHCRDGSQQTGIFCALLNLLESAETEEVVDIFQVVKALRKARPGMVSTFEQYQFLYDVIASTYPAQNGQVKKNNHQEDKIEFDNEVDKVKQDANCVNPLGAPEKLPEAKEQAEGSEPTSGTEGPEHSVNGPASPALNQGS

Compound `O=C(O)c1cccc2c(-c3ccc(O)c(C45CC6CC(CC(C6)C4)C5)c3)cccc12` returned an Activity in [1] of 4%.
Regarding `O=C1NC(=O)/C(=C/c2ccc(-c3ccc(O)c(C45CC6CC(CC(C6)C4)C5)c3)c(Cl)c2)S1`, the inhibition (as a rule, how much of the control response was suppressed) at 1 µM in test [2] came out at 28%; in test [8], 30%; in test [12], 17%; in test [13], 0%; in test [14] it was 17%. The IC50 (usually the midpoint of a concentration-inhibition curve) is 18000 nM in [3]; 14000 nM in test [5]; 3700 nM in test [10]; 3600 nM in [15]; 2200 nM in test [16]. Further, at 5 µM the inhibition in [4] was 41%. In [6], this compound gave an inhibition of 53%. Moreover, the Activity in test [7] was 37%; in test [9], 10%; in test [11], 8%.
`O=C(O)c1ccc2cc(-c3ccc(O)c(C45CC6CC(CC(C6)C4)C5)c3)ccc2c1` [O-DEMETHYLATED ADAPALENE]: the Activity in test [7] amounted to 53%; in [17], 46%; in test [19] it was 98%. This compound also displayed an ID50 in test [18] of 66 nmol. Moreover, the IC50 in [20] stood at 300 nM.
With `O=C(O)/C=C/c1ccc(-c2ccc(O)c(C34CC5CC(CC(C5)C3)C4)c2)c(Cl)c1`, the inhibition at 1 µM in [2] worked out at 44%; in test [12], 76%; in [13], 32%; in [14], 79%. For the same compound, the IC50 in test [3] is 1800 nM; in test [5], 300 nM; in test [10] it was 500 nM; in [25] it was 300 nM; in test [15], 400 nM; in [20] it was 300 nM. Besides, at 5 µM the inhibition in [4] was 67%. Further, the Activity in test [21] was 43%; in test [7], 87%; in test [23] it was “Dose-dependent effect”; in test [9] it was 55%; in [11], 30%; in test [27] it was 64%. In [22], this compound showed an inhibition at 0.5 µM of 60%. For the same compound, the outcome in test [24] and in [26] was inactive.

The record behind these values is ChEMBL document CHEMBL1143670, “An adamantyl-substituted retinoid-derived molecule that inhibits cancer cell growth and angiogenesis by inducing apoptosis and binds to small heterodimer partner nuclear receptor: effects of modifying its carboxylate group on apoptosis, proliferation, and protein-tyrosine phosphatase activity” (J Med Chem, 2007).
